What was measured:
[1] = Ratio of fAUC to MIC in Klebsiella pneumoniae isolate 135-infected ICR mouse at 50% maximal effective concentration; assay type: functional
Procedure, shortened: (§1)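 EI50, EI80 and the static exposure were read from fitted curves. Free AUC came from earlier mouse PK using concentration-dependent protein binding set at Cmax. MICs were run in triplicate by CLSI broth microdilution in Mueller-Hinton broth prepared <12 h before testing, or by Etest.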

[2] = Ratio of fAUC to MIC in extended-spectrum beta-lactamase producing Klebsiella pneumoniae isolate 255-infected ICR mouse at 50% maximal effective concentration; assay type: functional
Procedure, shortened: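 Female CD-1/ICR mice (~25 g) were made neutropenic with cyclophosphamide IP (150 mg/kg day −4, 100 mg/kg day −1). Each thigh received 0.1 ml IM of 10^7 CFU/ml inoculum. Tigecycline in saline was given SC 2 h later, single or multiple doses, 6.25–300 mg/kg/day. Three mice per group.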

[3] = Ratio of fAUC to MIC in extended-spectrum beta-lactamase producing Klebsiella pneumoniae isolate 266-infected ICR mouse at 50% maximal effective concentration; assay type: functional; procedure, shortened: as §1
[4] = Ratio of fAUC to MIC in extended-spectrum beta-lactamase producing Klebsiella pneumoniae isolate 320-infected ICR mouse at 50% maximal effective concentration; assay type: functional; procedure, shortened: as §1
[5] = Ratio of fAUC to MIC in carbapenemase producing Klebsiella pneumoniae isolate 321-infected ICR mouse at 50% maximal effective concentration; assay type: functional; procedure, shortened: as §1
[6] = Ratio of fAUC to MIC in Escherichia coli isolate 54-infected ICR mouse at bacteriostatic concentration; assay type: functional; procedure, shortened: as §1
[7] = Ratio of fAUC to MIC in Escherichia coli isolate 120-infected ICR mouse at bacteriostatic concentration; assay type: functional; procedure, shortened: as §1
[8] = Ratio of fAUC to MIC in extended-spectrum beta-lactamase producing Escherichia coli isolate 315-infected ICR mouse at bacteriostatic concentration; assay type: functional; procedure, shortened: as §1
[9] = Ratio of fAUC to MIC in extended-spectrum beta-lactamase producing Escherichia coli isolate 321-infected ICR mouse at bacteriostatic concentration; assay type: functional; procedure, shortened: as §1
[10] = Ratio of fAUC to MIC in extended-spectrum beta-lactamase producing Escherichia coli isolate 322-infected ICR mouse at bacteriostatic concentration; assay type: functional; procedure, shortened: as §1
[11] = Ratio of fAUC to MIC in Klebsiella pneumoniae isolate 134-infected ICR mouse at bacteriostatic concentration; assay type: functional; procedure, shortened: as §1
[12] = Ratio of fAUC to MIC in Klebsiella pneumoniae isolate 135 at bacteriostatic concentration; assay type: functional; procedure, shortened: as §1
[13] = Ratio of fAUC to MIC in extended-spectrum beta-lactamase producing Klebsiella pneumoniae isolate 255-infected ICR mouse at bacteriostatic concentration; assay type: functional; procedure, shortened: as §1
[14] = Ratio of fAUC to MIC in extended-spectrum beta-lactamase producing Klebsiella pneumoniae isolate 266 at bacteriostatic concentration; assay type: functional; procedure, shortened: as §1
[15] = Ratio of fAUC to MIC in extended-spectrum beta-lactamase producing Klebsiella pneumoniae isolate 320-infected ICR mouse at bacteriostatic concentration; assay type: functional; procedure, shortened: as §1
[16] = Ratio of fAUC to MIC in carbapenemase producing Klebsiella pneumoniae isolate 321-infected ICR mouse at bacteriostatic concentration; assay type: functional; procedure, shortened: as §1
[17] = system: Escherichia coli; assay: Antibacterial activity against Escherichia coli isolate 54 infected in ICR mouse assessed as change in bacterial load at 6.25 to 50 mg/kg, sc; assay type: functional; conditions: dose mg/kg 6.25-50; route subcutaneous
Procedure, shortened: (§2)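 Female CD-1/ICR mice (~25 g) were made neutropenic with intraperitoneal cyclophosphamide, 150 mg/kg 4 days and 100 mg/kg 1 day before inoculation. Isolates were grown on blood agar at 35°C for 18–24 h, and 0.1 ml of 10^7 CFU/ml was injected intramuscularly per thigh. At 2 h, tigecycline in saline was given sc as single or multiple doses of 3.125–50 mg/kg. Thighs were homogenized at 24 h and plated. Read-out was mean change in log10 CFU/ml versus 0-h controls, three mice per group.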

[18] = system: Escherichia coli; assay: Antibacterial activity against Escherichia coli isolate 120 infected in ICR mouse assessed as change in bacterial load at 6.25 to 50 mg/kg, sc; assay type: functional; conditions: dose mg/kg 6.25-50; route subcutaneous; procedure, shortened: as §2
[19] = system: Escherichia coli; assay: Antibacterial activity against extended-spectrum beta-lactamase producing Escherichia coli isolate 315 infected in ICR mouse assessed as change in bacterial load at 6.25 to 50 mg/kg, sc; assay type: functional; conditions: dose mg/kg 6.25-50; route subcutaneous; procedure, shortened: as §2
[20] = system: Escherichia coli; assay: Antibacterial activity against extended-spectrum beta-lactamase producing Escherichia coli isolate 321 infected in ICR mouse assessed as change in bacterial load at 6.25 to 50 mg/kg, sc; assay type: functional; conditions: dose mg/kg 6.25-50; route subcutaneous; procedure, shortened: as §2
[21] = system: Escherichia coli; assay: Antibacterial activity against extended-spectrum beta-lactamase producing Escherichia coli isolate 322 infected in ICR mouse assessed as change in bacterial load at 6.25 to 50 mg/kg, sc; assay type: functional; conditions: dose mg/kg 6.25-50; route subcutaneous; procedure, shortened: as §2
[22] = system: Klebsiella pneumoniae; assay: Antibacterial activity against Klebsiella pneumoniae isolate 134 infected in ICR mouse assessed as change in bacterial load at 6.25 to 50 mg/kg, sc; assay type: functional; conditions: dose mg/kg 6.25-50; route subcutaneous; procedure, shortened: as §2
[23] = system: Klebsiella pneumoniae; assay: Antibacterial activity against Klebsiella pneumoniae isolate 135 infected in ICR mouse assessed as change in bacterial load at 6.25 to 50 mg/kg, sc; assay type: functional; conditions: dose mg/kg 6.25-50; route subcutaneous; procedure, shortened: as §2
[24] = system: Klebsiella pneumoniae; assay: Antibacterial activity against extended-spectrum beta-lactamase producing Klebsiella pneumoniae isolate 255 infected in ICR mouse assessed as change in bacterial load at 6.25 to 50 mg/kg, sc; assay type: functional; conditions: dose mg/kg 6.25-50; route subcutaneous; procedure, shortened: as §2
[25] = system: Klebsiella pneumoniae; assay: Antibacterial activity against extended-spectrum beta-lactamase producing Klebsiella pneumoniae isolate 266 infected in ICR mouse assessed as change in bacterial load at 6.25 to 50 mg/kg, sc; assay type: functional; conditions: dose mg/kg 6.25-50; route subcutaneous; procedure, shortened: as §2
[26] = system: Klebsiella pneumoniae; assay: Antibacterial activity against extended-spectrum beta-lactamase producing Klebsiella pneumoniae isolate 320 infected in ICR mouse assessed as change in bacterial load at 6.25 to 50 mg/kg, sc; assay type: functional; conditions: dose mg/kg 6.25-50; route subcutaneous; procedure, shortened: as §2
[27] = system: Klebsiella pneumoniae; assay: Antibacterial activity against carbapenemase producing Klebsiella pneumoniae isolate 321 infected in ICR mouse assessed as change in bacterial load at 6.25 to 50 mg/kg, sc; assay type: functional; conditions: dose mg/kg 6.25-50; route subcutaneous; procedure, shortened: as §2
[28] = system: Mus musculus; assay: AUC in ICR mouse at 6.25 mg/kg, sc; conditions: in vivo
[29] = Cmax in ICR mouse at 6.25 mg/kg, sc; conditions: in vivo

Compound CN(C)c1cc(NC(=O)CNC(C)(C)C)c(O)c2c1C[C@H]1C[C@H]3[C@H](N(C)C)C(O)=C(C(N)=O)C(=O)[C@@]3(O)C(O)=C1C2=O [TIGECYCLINE] has a fAUC/MIC [1] of 3.62, a fAUC/MIC [2] of 2.64 and a fAUC/MIC [3] of 5.37. The fAUC/MIC [4] was 2.01, the fAUC/MIC [5] was 4.53 and the fAUC/MIC [6] was 5.96. For the same compound, the fAUC/MIC [7] was 4.76, the fAUC/MIC [8] was 3.88 and the fAUC/MIC [9] was 6.83. For the same compound, the fAUC/MIC [10] was 7.5, the fAUC/MIC [11] was 6.53 and the fAUC/MIC [12] was 5.4. For the same compound, the fAUC/MIC [13] was 2.02, the fAUC/MIC [14] was 5.13 and the fAUC/MIC [15] was 3.09. For the same compound, the fAUC/MIC [16] was 5.47, the log10CFU/ml [17] was -2.05 and the log10CFU/ml [18] was -2.3. The log10CFU/ml [19] was -2, the log10CFU/ml [20] was -2.54 and the log10CFU/ml [21] was -2.4. It also gave a log10CFU/ml [22] of -1.42, a log10CFU/ml [23] of -1.51 and a log10CFU/ml [24] of -3.15. For the same compound, the log10CFU/ml [25] was -1.34, the log10CFU/ml [26] was -1.12 and the log10CFU/ml [27] was -1.46. It also gave an AUC [28] of 4800 ng·h/mL and a Cmax [29] of 1700 ng/mL.
